What was measured:
[1] = target: T1, Endothelin receptor type B (Homo sapiens, UniProt P24530); assay: Binding ability determined by the displacement of [125 I]ET-3 from the human Endothelin B receptor
T1 sequence (P24530 whole entry): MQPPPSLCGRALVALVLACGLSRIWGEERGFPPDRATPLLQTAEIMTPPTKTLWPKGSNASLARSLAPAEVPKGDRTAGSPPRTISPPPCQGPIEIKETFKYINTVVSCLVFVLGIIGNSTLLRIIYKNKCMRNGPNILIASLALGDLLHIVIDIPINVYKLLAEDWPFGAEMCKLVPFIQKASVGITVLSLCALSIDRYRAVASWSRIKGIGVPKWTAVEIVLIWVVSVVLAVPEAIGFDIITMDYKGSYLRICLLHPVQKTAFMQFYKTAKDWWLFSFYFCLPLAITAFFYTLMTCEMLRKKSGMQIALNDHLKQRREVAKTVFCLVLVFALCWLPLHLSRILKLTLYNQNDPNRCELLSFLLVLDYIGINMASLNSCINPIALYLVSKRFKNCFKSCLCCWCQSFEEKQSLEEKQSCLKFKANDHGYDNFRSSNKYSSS

Endothelin-1 receptor = target: T2, Endothelin-1 receptor (Homo sapiens, UniProt P25101); assay: Binding ability determined by the displacement of [125I]ET1 from the human endothelin A receptor
T2 sequence (P25101 whole entry): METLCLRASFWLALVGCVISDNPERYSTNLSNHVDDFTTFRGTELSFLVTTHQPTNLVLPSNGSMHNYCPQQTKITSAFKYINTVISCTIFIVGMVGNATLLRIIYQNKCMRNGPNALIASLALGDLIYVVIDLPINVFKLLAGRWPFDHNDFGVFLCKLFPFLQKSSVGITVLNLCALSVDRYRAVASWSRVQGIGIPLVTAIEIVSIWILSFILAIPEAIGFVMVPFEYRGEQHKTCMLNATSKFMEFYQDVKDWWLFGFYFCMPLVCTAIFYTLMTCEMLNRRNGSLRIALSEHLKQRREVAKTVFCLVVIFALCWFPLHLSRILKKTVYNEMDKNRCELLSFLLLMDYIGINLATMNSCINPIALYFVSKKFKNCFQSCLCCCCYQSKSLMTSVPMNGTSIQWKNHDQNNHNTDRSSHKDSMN

[2] = target: Endothelin receptor, ET-A/ET-B (Homo sapiens) (UniProt P24530+P25101); assay: Ratio of binding affinity towards human endothelin receptor type A to human endothelin receptor type B (hETA to hETB); format: protein assay
[3] = Total drug exposure (5 mg/kg) when administered intravenously; format: ADME, organism-based; conditions: in vivo, iv
Procedure, shortened: (§1)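 Rats dosed at 5 mg/kg by intravenous injection and by oral gavage. Time course of plasma drug levels compared between the two routes to give half-life and AUC0-∞. Oral bioavailability F is calculated from the two routes.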

[4] = Total drug exposure (5 mg/kg) when administered orally; format: ADME, organism-based; conditions: in vivo, po; procedure, shortened: as §1
[5] = Oral bioavailability; format: ADME, organism-based; conditions: eutheria, in vivo; procedure, shortened: as §1
[6] = Half life (5 mg/kg) when administered intravenously; format: ADME, organism-based; conditions: in vivo, iv; procedure, shortened: as §1
[7] = Half life (5 mg/kg) when administered orally; format: ADME, organism-based; conditions: in vivo, po; procedure, shortened: as §1

Structure (SMILES) | IC50 [1] [nM] | IC50 (Endothelin-1 receptor) [nM] | Ratio [2] | AUC [3] [ng·h/mL] | AUC [4] [ng·h/mL] | bioavailability [5] [%] | half-life [6] [h] | half-life [7] [h]
COc1ccc([C@H]2[C@H](C(=O)O)[C@@H](c3ccc4c(c3)OCO4)CN2CC(=O)NC(C)c2ccccc2)cc1 (stereo partly specified) | 20 | 5.5 | 0.28 |  |  |  |  | 
CCc1ccccc1C(NC(=O)CN1C[C@H](c2ccc3c(c2)OCO3)[C@@H](C(=O)O)[C@@H]1c1ccc(OC)cc1)c1ccccc1CC | 6.6 | 100 | 15.2 |  |  |  |  | 
COc1ccc([C@H]2[C@H](C(=O)O)[C@@H](c3ccc4c(c3)OCO4)CN2CC(=O)NC2c3ccccc3-c3ccccc32)cc1 | 600 | 1230 | 2.05 |  |  |  |  | 
COc1ccc([C@H]2[C@H](C(=O)O)[C@@H](c3ccc4c(c3)OCO4)CN2CC(=O)NC(CC(C)C)c2ccccc2)cc1 (stereo partly specified) | 3.4 | 13.6 | 4 |  |  |  |  | 
CCc1ccccc1C(NC(=O)CN1C[C@H](c2ccc3c(c2)OCO3)[C@@H](C(=O)O)[C@@H]1c1ccc(OC)cc1)c1ccccc1C (stereo partly specified) | 6.1 | 749 | 123 |  |  |  |  | 
COc1ccc([C@H]2[C@H](C(=O)O)[C@@H](c3ccc4c(c3)OCO4)CN2CC(=O)NC(c2ccccc2)c2ccccc2C)cc1 (stereo partly specified) | 3.4 | 63.5 | 18.7 |  |  |  |  | 
COc1ccc([C@H]2[C@H](C(=O)O)[C@@H](c3ccc4c(c3)OCO4)CN2CC(=O)NCC(c2ccccc2)c2ccccc2)cc1 | 108 | 199 | 1.84 |  |  |  |  | 
COc1ccc([C@H]2[C@H](C(=O)O)[C@@H](c3ccc4c(c3)OCO4)CN2CC(=O)NC(c2ccccc2)C(C)C)cc1 (stereo partly specified) | 2.1 | 0.7 | 0.33 |  |  |  |  | 
Cc1ccccc1C(NC(=O)CN1C[C@H](c2ccc3c(c2)OCO3)[C@@H](C(=O)O)[C@@H]1c1ccc(OCCOC(C)C)cc1)c1ccccc1C (stereo in doubt; form 2) [listing 1 of 2 here] | 3.3 | 77400 |  |  |  |  |  | 
Cc1ccccc1C(NC(=O)CN1C[C@H](c2ccc3c(c2)OCO3)[C@@H](C(=O)O)[C@@H]1c1ccc(OCCOC(C)C)cc1)c1ccccc1C (stereo in doubt; form 1) |  |  | 27200 |  |  |  |  | 
COc1ccc([C@H]2[C@H](C(=O)O)[C@@H](c3ccc4c(c3)OCO4)CN2CC(=O)NC(c2ccccc2)c2ccccc2)cc1 | 8.1 | 45.9 | 5.67 |  |  |  |  | 
CCCCC(NC(=O)CN1C[C@H](c2ccc3c(c2)OCO3)[C@@H](C(=O)O)[C@@H]1c1ccc(OC)cc1)c1ccccc1 (stereo partly specified) | 5 | 1.6 | 0.32 |  |  |  |  | 
CC(C)OCCOc1ccc([C@H]2[C@H](C(=O)O)[C@@H](c3ccc4c(c3)OCO4)CN2CC(=O)NC(c2ccccc2)C(C)(C)C)cc1 (stereo partly specified) | 0.71 | 322 | 454 |  |  |  |  | 
CCC(NC(=O)CN1C[C@H](c2ccc3c(c2)OCO3)[C@@H](C(=O)O)[C@@H]1c1ccc(OC)cc1)c1ccccc1 (stereo partly specified) | 2.6 | 1 | 0.38 |  |  |  |  | 
COc1ccc([C@H]2[C@H](C(=O)O)[C@@H](c3ccc4c(c3)OCO4)CN2CC(=O)NC(c2ccccc2)(c2ccccc2)c2ccccc2)cc1 | 744 | 432 | 0.58 |  |  |  |  | 
CCc1ccccc1C(NC(=O)CN1C[C@H](c2ccc3c(c2)OCO3)[C@@H](C(=O)O)[C@@H]1c1ccc(OCCOC(C)C)cc1)c1ccccc1C (stereo partly specified) | 3.3 | 14300 | 4320 |  |  |  |  | 

Structure (SMILES) | IC50 [1] [nM] | IC50 (Endothelin-1 receptor) [nM] | Ratio [2] | AUC [3] [ng·h/mL] | AUC [4] [ng·h/mL] | bioavailability [5] [%] | half-life [6] [h] | half-life [7] [h]
COc1ccc([C@H]2[C@H](C(=O)O)[C@@H](c3ccc4c(c3)OCO4)CN2CC(=O)NC(c2ccccc2)c2cc(C)ccc2C)cc1 (stereo partly specified) | 31 | 122 | 3.94 |  |  |  |  | 
COCCOc1ccc([C@H]2[C@H](C(=O)O)[C@@H](c3ccc4c(c3)OCO4)CN2CC(=O)NC(c2ccccc2)C(C)(C)C)cc1 (stereo partly specified) | 2.2 | 488 | 222 |  |  |  |  | 
COc1ccc([C@H]2[C@H](C(=O)O)[C@@H](c3ccc4c(c3)OCO4)CN2CC(=O)NC(CC(C)(C)C)c2ccccc2)cc1 (stereo partly specified) | 5 | 131 | 26.2 |  |  |  |  | 
COCCOc1ccc([C@H]2[C@H](C(=O)O)[C@@H](c3ccc4c(c3)OCO4)CN2CC(=O)NC(c2ccccc2C)c2ccccc2C)cc1 (stereo in doubt; form 2) |  |  | 16000 |  |  |  |  | 
Cc1ccccc1C(NC(=O)CN1C[C@H](c2ccc3c(c2)OCO3)[C@@H](C(=O)O)[C@@H]1c1ccc(OCCOC(C)C)cc1)c1ccccc1C.O=C(O)C(F)(F)F (stereo in doubt; form 1) | 1.9 | 51700 |  | 3030 | 730 | 24 | 1.8 | 4.8
COCCOc1ccc([C@H]2[C@H](C(=O)O)[C@@H](c3ccc4c(c3)OCO4)CN2CC(=O)NC(c2ccccc2C)c2ccccc2C)cc1 (stereo in doubt; form 1) [listing 1 of 2 here] | 1.7 | 20600 |  |  |  |  |  | 
CCCC(NC(=O)CN1C[C@H](c2ccc3c(c2)OCO3)[C@@H](C(=O)O)[C@@H]1c1ccc(OC)cc1)c1ccccc1 (stereo partly specified) | 7.3 | 3.7 | 0.51 |  |  |  |  | 
COc1ccc([C@H]2[C@H](C(=O)O)[C@@H](c3ccc4c(c3)OCO4)CN2CC(=O)NC(C)c2ccccc2C)cc1 (stereo partly specified) | 18 | 16 | 0.89 |  |  |  |  | 
COc1ccc([C@H]2[C@H](C(=O)O)[C@@H](c3ccc4c(c3)OCO4)CN2CC(=O)NC(c2ccccc2C)c2ccccc2C)cc1 | 1.1 | 161 | 146 |  |  |  |  | 
COCCOc1ccc([C@H]2[C@H](C(=O)O)[C@@H](c3ccc4c(c3)OCO4)CN2CC(=O)NC(c2ccccc2C)c2ccccc2C)cc1.O=C(O)C(F)(F)F (stereo in doubt; form 2) | 1.7 | 27000 |  | 2500 | 200 | 8 | 2.9 | 0.55
COCCOc1ccc([C@H]2[C@H](C(=O)O)[C@@H](c3ccc4c(c3)OCO4)CN2CC(=O)NC(c2ccccc2C)c2ccccc2C)cc1 (stereo in doubt; form 1) [listing 2 of 2 here] |  |  | 12100 |  |  |  |  | 
COc1ccc([C@H]2[C@H](C(=O)O)[C@@H](c3ccc4c(c3)OCO4)CN2CC(=O)NC(Cc2ccccc2)c2ccccc2)cc1 (stereo partly specified) | 47 | 3.9 | 0.08 |  |  |  |  | 
Cc1ccccc1C(NC(=O)CN1C[C@H](c2ccc3c(c2)OCO3)[C@@H](C(=O)O)[C@@H]1c1ccc(OCCOC(C)C)cc1)c1ccccc1C (stereo in doubt; form 2) [listing 2 of 2 here] |  |  | 23400 |  |  |  |  | 
CCC(CC)C(NC(=O)CN1C[C@H](c2ccc3c(c2)OCO3)[C@@H](C(=O)O)[C@@H]1c1ccc(OC)cc1)c1ccccc1 (stereo partly specified) | 1.1 | 2.5 | 2.27 |  |  |  |  | 
COc1ccc([C@H]2[C@H](C(=O)O)[C@@H](c3ccc4c(c3)OCO4)CN2CC(=O)NC(c2ccccc2)C(C)(C)C)cc1 (stereo partly specified) | 0.94 | 8.8 | 9.36 |  |  |  |  | 
